The source made the active and inactive calls. The rule behind the calls is not given here.
Key:
[1] = system: MDM; assay: Antihyperlipidemic activity in human MDM assessed as inhibition of acetylated LDL-induced [3H]-cholesterol ester accumulation at 20 uM after 24 hrs by radioscanner analysis in presence of [3H]-oleate-conjugated BSA; type: functional
In short: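 Monocytes were isolated from healthy-volunteer blood on Ficoll, allowed to adhere for 1 h, then differentiated for 7 days into macrophages in DMEM with 10% pooled human serum. The macrophages were incubated for 24 h at 37 °C in 5% CO2 with 50 μg/mL AcLDL, 0.1 mM BSA-conjugated [3H]oleate and 20 μM sample. Cellular lipids were extracted, [3H]CE was separated by TLC, and it was quantified by radioscanner.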

[2] = biological target: T1, Sterol O-acyltransferase 1 (Homo sapiens, UniProt P35610); assay: Inhibition of macrophage ACAT (unknown origin)
T1 sequence (P35610 whole entry): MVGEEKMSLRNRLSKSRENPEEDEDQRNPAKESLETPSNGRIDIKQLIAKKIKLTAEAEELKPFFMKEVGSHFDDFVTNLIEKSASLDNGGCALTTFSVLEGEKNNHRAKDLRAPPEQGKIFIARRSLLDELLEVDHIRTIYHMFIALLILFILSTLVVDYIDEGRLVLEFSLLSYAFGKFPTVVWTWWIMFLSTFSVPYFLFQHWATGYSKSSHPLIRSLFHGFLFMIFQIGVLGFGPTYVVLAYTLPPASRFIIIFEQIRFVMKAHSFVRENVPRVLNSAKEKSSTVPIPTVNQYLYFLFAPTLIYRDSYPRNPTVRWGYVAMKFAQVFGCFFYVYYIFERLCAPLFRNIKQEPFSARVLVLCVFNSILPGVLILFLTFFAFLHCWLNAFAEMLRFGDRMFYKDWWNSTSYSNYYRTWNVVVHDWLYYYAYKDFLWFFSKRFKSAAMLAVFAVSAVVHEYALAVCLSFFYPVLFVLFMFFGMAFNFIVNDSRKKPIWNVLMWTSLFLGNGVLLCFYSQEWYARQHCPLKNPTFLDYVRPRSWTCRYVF

[3] = system: Mus musculus; assay: Antiatherosclerotic activity in apoE-deficient C57BL/6 mouse assessed as decrease in total plasma cholesterol level at 30 mg/kg/day administered through feeding measured after 80 days relative to control; type: functional; set-up: scale not given: the % may be the effect or the level left
[4] = system: Mus musculus; assay: Antiatherosclerotic activity in apoE-deficient C57BL/6 mouse assessed as decrease in plasma free cholesterol level at 30 mg/kg/day administered through feeding measured after 80 days relative to control; type: functional; set-up: scale not given: the % may be the effect or the level left
[5] = (§1) Inhibition of microsomal ACAT in apoE-deficient mouse peritoneal macrophage using [14C]oleoyl-CoA as substrate assessed as formation of cholesteryl [14C]-oleate […] by TLC analysis
[6] = species on record: Mus musculus; assay: as §1
[7] = system: MDM; assay: Effect on scavenger receptor-A expression in human MDM at 5 to 30 uM after 24 hrs by immunoblot analysis; type: functional
In short: (§2)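 HMDMs exposed 24 h to graded compound concentrations, solubilised in 1% Triton X-100, boiled in SDS sample buffer, then N-glycosidase-treated at 37 °C for 24 h. 10 μg protein run on 10% SDS-PAGE and immunoblotted for human ACAT-1, SR-A (E5) or SR-BI, with β-actin reprobe; band density quantified.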

[8] = system: MDM; assay: Effect on ACAT expression in human MDM at 5 to 30 uM after 24 hrs by immunoblot analysis; type: functional; in short: as §2
[9] = system: Mus musculus; assay: Antiatherosclerotic activity in apoE-deficient C57BL/6 mouse assessed as decrease in atherosclerotic lesion size in aortic sinus at 30 mg/kg/day administered through feeding measured after 80 days by oil red O/hematoxylin staining assay relative to control; type: functional; set-up: scale not given: the % may be the effect or the level left
[10] = Cytotoxicity against human MDM assessed as cell viability at 50 uM after 24 hrs by WST-8 assay
In short: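 HMDMs seeded at 1×10^4 per well, treated with compound; viability read by WST-8 assay.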

[11] = Cytotoxicity against human MDM assessed as change in cell morphology at 50 uM
[12] = biological target: T2, Sterol O-acyltransferase 2 (Homo sapiens, UniProt O75908); assay: (§3) Non-competitive inhibition of human microsomal ACAT2 overexpressed in CHO cells using [14C]oleoyl-CoA as substrate assessed as formation of cholesteryl [14C]-oleate […]
T2 sequence (O75908 whole entry): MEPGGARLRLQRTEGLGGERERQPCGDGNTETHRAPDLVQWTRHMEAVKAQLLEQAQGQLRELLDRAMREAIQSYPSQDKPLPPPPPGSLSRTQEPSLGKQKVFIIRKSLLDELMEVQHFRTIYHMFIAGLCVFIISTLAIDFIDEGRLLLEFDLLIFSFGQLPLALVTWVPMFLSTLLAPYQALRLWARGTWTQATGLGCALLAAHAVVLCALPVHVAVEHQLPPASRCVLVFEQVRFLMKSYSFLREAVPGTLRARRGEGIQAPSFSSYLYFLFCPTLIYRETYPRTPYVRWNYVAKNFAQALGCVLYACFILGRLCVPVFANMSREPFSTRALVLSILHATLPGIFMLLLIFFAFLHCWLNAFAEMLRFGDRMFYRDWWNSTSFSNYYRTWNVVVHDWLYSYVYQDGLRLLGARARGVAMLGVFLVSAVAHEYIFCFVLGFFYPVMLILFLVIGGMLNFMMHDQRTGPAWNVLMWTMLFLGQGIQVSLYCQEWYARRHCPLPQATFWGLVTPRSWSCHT

[13] = biological target: T3, Sterol O-acyltransferase 2 (Homo sapiens) (UniProt O75908); assay: as §3
T3 sequence (whole entry): T2 sequence (O75908 whole entry)

[14] = system: CHO; assay: Antihyperlipidemic activity in CHO cells overexpressing human ACAT2 assessed as inhibition of [3H]-cholesterol ester accumulation after 24 hrs by radioscanner analysis in presence of [3H]-oleate-conjugated BSA; type: functional, cell-based; details: Cricetulus griseus
In short: (§4)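 CHO cells stably overexpressing human ACAT-1 or ACAT-2, grown in F-12 HAM with 10% FCS and G418 800 μg/mL. Incubated 24 h in medium with 10% FCS, 0.1 mM [3H]oleate–BSA and graded compound concentrations; no AcLDL. Lipids extracted, [3H]CE separated by TLC and counted by radioscanner.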

[15] = (§5) Antihyperlipidemic activity in human MDM assessed as inhibition of acetylated LDL-induced [3H]-cholesterol ester accumulation after 24 hrs by radioscanner analysis in presence of [3H]-oleate-conjugated BSA; type: functional
In short: (§6)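 Human monocytes from healthy volunteer blood by Ficoll, adhered 1 h, differentiated 7 days in DMEM with 10% pooled human serum. Monolayers incubated 24 h with AcLDL 50 μg/mL plus 0.1 mM [3H]oleate–BSA with or without compound; lipids extracted, [3H]cholesteryl oleate separated by TLC and counted by radioscanner.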

[16] = system: MDM; assay: as §5; type: functional; in short: as §6
[17] = system: Mus musculus; assay: Antiatherosclerotic activity in apoE-deficient C57BL/6 mouse assessed as decrease in plasma LDL cholesterol level at 30 mg/kg/day administered through feeding measured after 80 days relative to control; type: functional; set-up: scale not given: the % may be the effect or the level left
[18] = biological target: T4, Sterol O-acyltransferase 1 (Homo sapiens) (UniProt P35610); assay: (§7) Non-competitive inhibition of microsomal ACAT in human MDM using [14C]oleoyl-CoA as substrate assessed as formation of cholesteryl [14C]-oleate […]
T4 sequence (whole entry): T1 sequence (P35610 whole entry)

[19] = biological target: T1, Sterol O-acyltransferase 1; assay: as §7
[20] = system: CHO; assay: Antihyperlipidemic activity in CHO cells overexpressing human ACAT1 assessed as inhibition of [3H]-cholesterol ester accumulation after 24 hrs by radioscanner analysis in presence of [3H]-oleate-conjugated BSA; type: functional, cell-based; details: Cricetulus griseus; in short: as §4
[21] = Cytotoxicity against human MDM assessed as inhibition of acetylated LDL-induced [3H]-triglyceride synthesis at 50 uM after 24 hrs by radioscanner analysis in presence of [3H]-oleate-conjugated BSA
In short: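 HMDMs incubated 24 h with AcLDL 50 μg/mL and 0.1 mM [3H]oleate–BSA with or without compound; extracted lipids assayed for TG-[3H]oleate radioactivity.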

[22] = system: MDM; assay: Effect on scavenger receptor-B1 expression in human MDM at 5 to 30 uM after 24 hrs by immunoblot analysis; type: functional; in short: as §2
[23] = system: Peritoneal macrophage cell; assay: (§8) Antihyperlipidemic activity in apoE-deficient mouse peritoneal macrophages assessed as inhibition of acetylated LDL-induced [3H]-cholesterol ester accumulation after 24 hrs by radioscanner analysis in presence of [3H]-oleate-conjugated BSA; type: functional, cell-based
In short: (§9)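 Peritoneal macrophages from apoE-deficient mice, cultured in DMEM with 10% pooled human serum, 37 °C, 5% CO2. [3H]CE accumulation after AcLDL loading was measured by the [3H]oleate/TLC method.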

[24] = as §8; type: functional, cell-based; details: Peritoneal macrophage cell; in short: as §9
[25] = system: MDM; assay: Inhibition of endocytic [125I]-acetylated LDL uptake in human MDM at 50 uM after 5 hrs; type: functional
In short: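 Day-7 HMDMs in DMEM with 3% BSA, incubated 5 h at 37 °C with 125I-AcLDL (50 μg/mL, 600 cpm/ng) plus compound. Degradation was measured as TCA-soluble, AgNO3-cleared medium radioactivity. Cell-associated counts came from 0.1 M NaOH lysates after ice-cold PBS/1% BSA washes and were normalised to protein.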

[26] = system: Mus musculus; assay: Antiatherosclerotic activity in apoE-deficient C57BL/6 mouse assessed as decrease in plasma triglyceride level at 30 mg/kg/day administered through feeding measured after 80 days relative to control; type: functional; set-up: scale not given: the % may be the effect or the level left
[27] = biological target: T4, Sterol O-acyltransferase 1 (Homo sapiens); assay: (§10) Non-competitive inhibition of human microsomal ACAT1 overexpressed in CHO cells using [14C]oleoyl-CoA as substrate assessed as formation of cholesteryl [14C]-oleate […]
[28] = biological target: T1, Sterol O-acyltransferase 1; assay: as §10
[29] = biological target: T1, Sterol O-acyltransferase 1
[30] = biological target: T2, Sterol O-acyltransferase 2; assay: Inhibition of ACAT2 in human MDM assessed as inhibition of acetylated LDL-induced cholesterol ester accumulation after 1 hr by HPLC analysis
[31] = biological target: T2, Sterol O-acyltransferase 2; assay: Inhibition of macrophage ACAT2 (unknown origin)
[32] = biological target: T1, Sterol O-acyltransferase 1; assay: Inhibition of ACAT1 (unknown origin)
[33] = Inhibition of microsomal ACAT in cholesterol-fed JW rabbit intestine using [14C]oleoyl-CoA as substrate incubated for 5 mins prior to substrate addition measured after 5 to 10 mins by liquid scintillation counting analysis; type: microsomes, Oryctolagus cuniculus

## O=CC1=C[C@@]2(O)CC/C=C\CCCCN3CC[C@@H]1[C@]1(C[C@@H]4/C=C\CCCCN4[C@H]12)C3
[1]
  inhibition: Active

## CCCCCCCCCN(CC(C)(C)C)C(=O)N[C@H]1CCCC[C@@H]1OC(=O)CCNC(=O)[C@@H]1OC(C)(C)OCC1(C)C
[2]
  IC50: 32 nM

## O[C@H]1/C=C/C[C@]2(O)C=C(c3nccc4c3[nH]c3ccccc34)[C@@H]3CCN(CCCC1)C[C@@]31C[C@@H]3/C=C\CCCCN3[C@H]12
[1]
  inhibition: Active

## Oc1cccc2c1[nH]c1c(C3=C[C@@]4(O)CC/C=C\CCCCN5CC[C@@H]3[C@]3(CC6/C=C\CCCCN6[C@H]34)C5)nccc12 (some centres undefined)
[1]
  inhibition: Active

## O[C@]12C=C(c3nccc4c3[nH]c3ccccc34)[C@@H]3CCN(CCCC/C=C\CC1)C[C@@]31C[C@@H]3/C=C\CCCCN3[C@H]12 [MANZAMINE A]
[3]
  Activity: 40%
[4]
  Activity: 20%
[5]
  IC50: 5.8 µM
[6]
  inhibition: Dose-dependent effect
[7]
  Activity: inactive
[8]
  Activity: inactive
[9]
  Activity: 45%
[10]
  Activity: Toxic
[11]
  Activity: Toxic
[12]
  IC50: 4.8 µM
[13]
  inhibition: Dose-dependent effect
[14]
  inhibition: Dose-dependent effect
[15]
  IC50: 4.1 µM
[16]
  inhibition: Dose-dependent effect
[17]
  Activity: 40%
[18]
  inhibition: Dose-dependent effect
[19]
  IC50: 6.4 µM
[20]
  inhibition: Dose-dependent effect
[21]
  Activity: Toxic
[22]
  Activity: inactive
[1]
  inhibition: Active
[23]
  inhibition: Dose-dependent effect
[24]
  IC50: 6.2 µM
[25]
  inhibition: Active
[26]
  Activity: 50%
[27]
  inhibition: Dose-dependent effect
[28]
  IC50: 6.2 µM

## O=C1CCCN2[C@@H]3[C@@]45CN6CCCC/C=C\CC[C@@]3(C=C(c3nccc7c3[nH]c3ccccc37)[C@@H]4CC6)O[C@]2(CC1)C5
[1]
  inhibition: Active

## CC(C)c1cc(C(C)C)c(CC(=O)NS(=O)(=O)Oc2c(C(C)C)cccc2C(C)C)c(C(C)C)c1 [AVASIMIBE]
[29]
  IC50: 23.5 µM
[30]
  IC50: 9.2 µM

## CCCCCCCCN1CCc2c(C)c(CC(=O)O)c(C)c(NC(=O)C(C)(C)C)c21 [PACTIMIBE]
[31]
  IC50: 3 µM
[32]
  IC50: 4.9 µM

## c1ccc2c(c1)[nH]c1cnccc12
[1]
  inhibition: Active

## CN(C)c1ccc(NC(=O)N(C[C@H]2CC[C@H](CN(C(=O)Nc3ccc(N(C)C)cc3)C3CCCCC3)CC2)C2CCCCC2)cc1
[33]
  IC50: 7.6 nM

## Oc1ccc2[nH]c3c(C4=C[C@@]5(O)CC/C=C\CCCCN6CCC4[C@]4(C[C@@H]7/C=C\CCCCN7[C@H]45)C6)nccc3c2c1 (some centres undefined)
[1]
  inhibition: Active

Source: ChEMBL document CHEMBL2396550, “Manzamine A, a marine-derived alkaloid, inhibits accumulation of cholesterol ester in macrophages and suppresses hyperlipidemia and atherosclerosis in vivo” (Bioorg Med Chem, 2013)
